Active and inactive are the calls of the source. The calls are words filed in the database; no cut-off is given here.
Tests used:
[1] = target: Telomerase reverse transcriptase (Homo sapiens, UniProt O14746); experiment: Inhibition of telomerase activity from human A2780 cells; format: functional, cell-based
Procedure, shortened: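 TRAP assay with A2780 protein extract, Bradford-quantified. ACX primer (1 µM) and Taq added, 33 PCR cycles. Products on 10% PAGE with SYBR Green I, quantified by gel scanning against a no-protein or heat-inactivated control. Result reported as telEC50.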

MCF7 [2] = experiment: Cytotoxicity in human MCF7 cells by SRB assay; format: functional, cell-based
Nucleic Acid = experiment: Ratio of binding constant of compound binding to human quadruplex DNA over that of duplex DNA; format: nucleic-acid assay
Procedure, shortened: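 Streptavidin-chip SPR (BIAcore 2000/3000) with biotinylated quadruplex or -AATT- duplex DNA loaded at 25 nM. Run in HEPES buffer pH 7.4 (0.20 M KCl, 3 mM EDTA, P20) at 25 °C. Steady-state RU from sensorgram plateaus, flow 10–30 µL/min, plotted against free compound concentration to fit binding constants. Value is the ratio of quadruplex to duplex constants.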

IMR-90 = experiment: Cytotoxicity in human IMR90 cells by SRB assay; format: functional, cell-based
[3] = target: DNA polymerase I, thermostable (Thermus aquaticus) (UniProt P19821); experiment: Inhibition of TAQ polymerase activity at 2 uM
Procedure, shortened: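 PCR with TS forward primer, NT reverse primer (0.5 µM), TSNT template (200 pM), 1 mM MgCl₂, 20 µM dNTPs and 1.25 U Taq, plus compound. Run: 92 °C 2 min, then 33 cycles of 92/52/72 °C. 36 bp product resolved on 10% polyacrylamide gel, stained with SYBR Green I.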

MCF7 [4] = experiment: Increase in senescence in MCF7 cells by staining with SA-beta-Gal at 1 uM; format: functional, cell-based; settings: Homo sapiens
Procedure, shortened: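 MCF7 cells in DMEM, counted and reseeded on day 1, treated that day and re-dosed on day 4 each week, over 4 weeks. Weekly, 1 × 10⁵ cells seeded with compound for about 24 h, then fixed and stained with X-gal solution (citrate/phosphate pH 6.0, ferro/ferricyanide) overnight at 37 °C. Blue cells counted by light microscopy as percentage of total versus vehicle control.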

Telomerase reverse transcriptase, sequence (O14746 whole entry): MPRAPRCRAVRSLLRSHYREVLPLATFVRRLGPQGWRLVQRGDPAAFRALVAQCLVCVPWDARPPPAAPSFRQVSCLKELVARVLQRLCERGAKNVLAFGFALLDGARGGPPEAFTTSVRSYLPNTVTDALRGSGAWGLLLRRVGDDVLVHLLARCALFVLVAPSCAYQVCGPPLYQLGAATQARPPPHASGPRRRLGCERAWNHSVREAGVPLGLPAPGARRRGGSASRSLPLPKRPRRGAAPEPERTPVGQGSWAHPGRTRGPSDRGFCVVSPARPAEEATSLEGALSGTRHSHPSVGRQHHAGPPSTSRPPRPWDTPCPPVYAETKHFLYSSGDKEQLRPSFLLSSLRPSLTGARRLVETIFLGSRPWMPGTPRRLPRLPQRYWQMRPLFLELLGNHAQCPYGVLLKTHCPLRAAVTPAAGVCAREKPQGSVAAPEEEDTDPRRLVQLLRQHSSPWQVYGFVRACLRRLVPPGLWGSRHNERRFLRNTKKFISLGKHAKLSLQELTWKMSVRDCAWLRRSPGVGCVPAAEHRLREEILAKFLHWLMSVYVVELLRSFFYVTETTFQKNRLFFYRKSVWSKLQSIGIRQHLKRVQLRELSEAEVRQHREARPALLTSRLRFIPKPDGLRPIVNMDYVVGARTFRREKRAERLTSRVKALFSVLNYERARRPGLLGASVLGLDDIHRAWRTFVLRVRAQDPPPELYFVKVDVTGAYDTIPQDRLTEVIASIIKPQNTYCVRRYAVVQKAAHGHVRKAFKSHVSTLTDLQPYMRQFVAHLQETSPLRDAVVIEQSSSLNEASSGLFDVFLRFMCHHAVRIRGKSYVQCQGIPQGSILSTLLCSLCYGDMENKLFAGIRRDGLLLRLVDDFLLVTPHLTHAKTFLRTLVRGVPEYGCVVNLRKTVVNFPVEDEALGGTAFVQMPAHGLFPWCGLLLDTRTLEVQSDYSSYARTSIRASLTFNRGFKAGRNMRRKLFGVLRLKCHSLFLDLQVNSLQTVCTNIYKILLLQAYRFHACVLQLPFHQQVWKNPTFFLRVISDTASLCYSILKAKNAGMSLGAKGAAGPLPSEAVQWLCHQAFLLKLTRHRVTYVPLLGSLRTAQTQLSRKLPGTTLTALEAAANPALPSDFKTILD
DNA polymerase I, thermostable (Thermus aquaticus), sequence (P19821 whole entry): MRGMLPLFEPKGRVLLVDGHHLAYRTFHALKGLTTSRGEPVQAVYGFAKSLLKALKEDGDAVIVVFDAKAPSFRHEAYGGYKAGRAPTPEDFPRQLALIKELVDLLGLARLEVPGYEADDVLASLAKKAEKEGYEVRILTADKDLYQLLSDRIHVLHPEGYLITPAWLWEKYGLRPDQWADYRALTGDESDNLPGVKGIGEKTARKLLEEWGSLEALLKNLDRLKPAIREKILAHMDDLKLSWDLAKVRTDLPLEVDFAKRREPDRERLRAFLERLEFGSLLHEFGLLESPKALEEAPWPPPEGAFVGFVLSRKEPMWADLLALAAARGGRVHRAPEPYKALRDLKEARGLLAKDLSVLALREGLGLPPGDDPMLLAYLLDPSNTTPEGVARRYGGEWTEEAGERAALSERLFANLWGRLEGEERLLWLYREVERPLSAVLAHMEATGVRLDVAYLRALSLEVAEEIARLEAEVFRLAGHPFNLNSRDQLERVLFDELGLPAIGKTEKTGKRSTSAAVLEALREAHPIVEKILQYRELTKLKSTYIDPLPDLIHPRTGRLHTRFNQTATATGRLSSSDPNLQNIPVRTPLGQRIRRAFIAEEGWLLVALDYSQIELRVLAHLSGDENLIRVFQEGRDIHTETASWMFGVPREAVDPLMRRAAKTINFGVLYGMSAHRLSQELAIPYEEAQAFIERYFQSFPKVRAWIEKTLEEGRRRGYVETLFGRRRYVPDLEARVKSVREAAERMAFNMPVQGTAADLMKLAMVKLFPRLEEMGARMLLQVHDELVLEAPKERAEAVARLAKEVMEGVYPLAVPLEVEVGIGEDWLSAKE

Row | SMILES | EC50 [1] [µM] | Ratio (Nucleic Acid) | inhibition [3] [%] | IC50 (MCF7 [2]) [µM] | IC50 (IMR-90) [µM] | Activity (MCF7 [4])
1 | O=C(CCN1CCCC1)Nc1ccc2c(Nc3ccc(NC(=O)CN4CCCC4)cc3)c3ccc(NC(=O)CCN4CCCC4)cc3nc2c1 | 0.167 | 10.9 | – | > 25 | > 25 | –
2 | CN(C)c1ccc(Nc2c3ccc(NC(=O)CCN4CCCC4)cc3nc3cc(NC(=O)CCN4CCCC4)ccc23)cc1 | – | 31 | < 25 | – | > 25 | –
3 | O=C(CN1CCCC1)Nc1ccc2cc3ccc(NC(=O)CN4CCCC4)cc3nc2c1 | 5.2 | 1.2 | – | – | – | –
4 | O=C(CCCCCN1CCCC1)Nc1ccc2c(Nc3ccc(NC(=O)CCN4CCCC4)cc3)c3ccc(NC(=O)CCCCCN4CCCC4)cc3nc2c1 | 0.146 | 72 | – | > 25 | > 25 | –
5 | O=C(CCCCN1CCCC1)Nc1ccc2c(Nc3ccc(NC(=O)CCN4CCCC4)cc3)c3ccc(NC(=O)CCCCN4CCCC4)cc3nc2c1 | 0.255 | 1.6 | – | > 25 | > 25 | –

Second part, led by results:

Row | EC50 [1] [µM] | Ratio (Nucleic Acid) | inhibition [3] [%] | SMILES | IC50 (MCF7 [2]) [µM] | IC50 (IMR-90) [µM] | Activity (MCF7 [4])
6 | 1.93 | 4.5 | < 25 | CN(C)c1ccc(Nc2c3ccc(NC(=O)CCCCN4CCCC4)cc3nc3cc(NC(=O)CCCCN4CCCC4)ccc23)cc1 | > 25 | > 25 | –
7 | 6.91 | 5.8 | < 25 | CN(C)c1ccc(Nc2c3ccc(NC(=O)CCCCCN4CCCC4)cc3nc3cc(NC(=O)CCCCCN4CCCC4)ccc23)cc1 | > 25 | > 25 | –
8 | 0.117 | 12.8 | – | O=C(CCCN1CCCC1)Nc1ccc(Nc2c3ccc(NC(=O)CCN4CCCC4)cc3nc3cc(NC(=O)CCN4CCCC4)ccc23)cc1 | > 25 | > 25 | –
9 | 0.326 | 0.6 | – | O=C(CCCN1CCCC1)Nc1ccc2c(Nc3ccc(NC(=O)CCN4CCCC4)cc3)c3ccc(NC(=O)CCCN4CCCC4)cc3nc2c1 | > 25 | > 25 | –
10 | 0.099 | 48 | < 25 | CN(C)c1ccc(Nc2c3ccc(NC(=O)CCCN4CCCC4)cc3nc3cc(NC(=O)CCCN4CCCC4)ccc23)cc1 | 8.75 | > 25 | Active
11 | 0.067 | 29 | – | O=C(CCN1CCCC1)Nc1ccc(Nc2c3ccc(NC(=O)CCN4CCCC4)cc3nc3cc(NC(=O)CCN4CCCC4)ccc23)cc1 | > 25 | > 25 | –
12 | > 20 | – | – | O=C(CCN1CCCC1)Nc1ccc(Nc2c3ccccc3nc3ccccc23)cc1 | – | – | –

From ChEMBL document CHEMBL1147736, “Trisubstituted acridines as G-quadruplex telomere targeting agents. Effects of extensions of the 3,6- and 9-side chains on quadruplex binding, telomerase activity, and cell proliferation” (J Med Chem, 2006)
